From article PMC9582731 (RSC Advances, 2022)

What was measured:
[1] = tested on: acetic acid-induced writhing in mice; assay: Acetic acid-induced writhing analgesic test; assay type: in vivo; details: 3 days, acetic acid i.p., Kunming mice
in vitro = assay type: cell-based; details: mouse
[2] = tested on: λ-carrageenan-induced mouse paw edema; assay: λ-carrageenan-induced mouse paw edema test; assay type: in vivo; details: 10 mg kg^−1 i.g., 2 h before λ-carrageenan, at 2–6 h, ICR mice
In short: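 Test compound given at a low and a high dose, alongside a blank group, a carrageenan-only model group and an indomethacin positive-control group; paw swelling induced with λ-carrageenan.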

[3] = tested on: λ-carrageenan-induced paw edema tissue; assay: H&E histological examination of paw edema tissue; assay type: in vivo, mice; details: treated animals vs λ-carrageenan model group
In short: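 Mice given λ-carrageenan to induce paw edema. Groups: blank, model, indomethacin (positive control), and test compound at low and high dose. Paw tissue was examined by H&E staining for histological change or by immunohistochemical staining for TNF-α, including bone.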

SMILES | Effect on number of writhes ([1]; 19.5 mg kg^−1 i.g.) | IC50 (in vitro) [µM] | Effect on paw edema [2] | Histological change of paw biopsies (H&E) [3] | Effect on number of writhes ([1]; 200 mg kg^−1 i.g.)
O=C(O)Cc1ccccc1Nc1c(Cl)cccc1Cl [Voltaren] | reduce the number of writhes considerably |  |  |  | 
COc1ccc2c(c1)c(CC(=O)O)c(C)n2C(=O)c1ccc(Cl)cc1 [Indo, indomethacin] |  | > 100 | significantly inhibited the development of edema | a reduction in the λ-carrageenan-induced inflammatory response | 
COC1=C[C@@H]2[C@@H]3Cc4ccc(OC)c(O)c4[C@]2(CCN3C)CC1=O [SIN, Sinomenine] |  | > 100 |  |  | almost no analgesic effects
